Consider two molecules from ChEMBL document CHEMBL3217512, “Indole/triazole conjugates are selective inhibitors and inducers of bacterial biofilms” (Medchemcomm, 2013).

In data set [1] the test system is Escherichia coli. The data set is described as follows: Induction of biofilm formation in Escherichia coli K-12 ER2718 assessed as concentration required for 50% promotion of biofilm formation after 24 hrs by crystal violet staining-based assay. Type of data set: functional. Put shortly: (§1)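 For strong inducers of E. coli biofilm, dose-response curves were run in the static crystal violet assay. PC25, PC50 and PC75 are the concentrations promoting biofilm formation by 25%, 50% and 75%.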

Data set [2] concerns Escherichia coli. Nature of the data set: Antimicrobial activity against Escherichia coli K-12 ER2718 assessed as effect on planktonic growth at IC50 after 2 to 24 hrs by colony count method. Type of data set: organism-based.
Data set [3] relates to Acinetobacter baumannii. The data set is described as follows: Inhibition of biofilm formation in Acinetobacter baumannii 19606 at 150 uM after 24 hrs by crystal violet staining-based assay relative to control. Type of data set: functional. The following applies: ATCC 19606 = CIP 70.34 = JCM 6841, 24 h.
The subject of data set [4] is Escherichia coli. The data set is described as follows: Reversal of N-(2-(4-(((3aR,8aR)-1,2,3,3a,8,8a-hexahydropyrrolo[2,3-b]indol-3a-yl)methyl)-1H-1,2,3-triazol-1-yl)ethyl)-4-hexylbenzamide-induced biofilm inhibition in Escherichia coli K-12 ER2718. Type of data set: functional, organism-based. Put shortly: (§2)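 E. coli static crystal violet biofilm assay. The inducer was added at its PC25, PC50 or PC75 concentration together with the reference inhibitor at a fixed concentration. Reversal was taken as the reduction in the inhibitor's anti-biofilm activity.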

The test system of data set [5] is Escherichia coli. The data set is described as follows: Antimicrobial activity against Escherichia coli K-12 ER2718 assessed as effect on planktonic growth at IC50 after 2 to 24 hrs. Type of data set: organism-based.
Data set [6] deals with Escherichia coli. Nature of the data set: Antimicrobial activity against Escherichia coli K-12 ER2718 assessed as effect on planktonic growth at PC50 after 2 to 24 hrs. Type of data set: organism-based.
In data set [7] the test system is Escherichia coli. Nature of the data set: Induction of biofilm formation in Escherichia coli K-12 ER2718 at 50 uM after 24 hrs by crystal violet staining-based assay relative to control. Type of data set: functional. Put shortly:
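Static biofilm assay with compounds at 50 μM and crystal violet read-out, relative to an untreated control. Compounds increasing biofilm by less than 50% were called inducers, and by more than 50% strong inducers.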

Data set [8] has as its system Acinetobacter baumannii. Nature of the data set: Antimicrobial activity against Acinetobacter baumannii 19606 assessed as effect on planktonic growth at IC50 after 2 to 24 hrs. The arrangement: species or system ATCC 19606.
The subject of data set [9] is Acinetobacter baumannii. The data set is described as follows: Antimicrobial activity against Acinetobacter baumannii 19606 assessed as effect on planktonic growth at IC50 after 2 to 24 hrs by colony count method. Also on record: species or system ATCC 19606.
The test system of data set [10] is Escherichia coli. Nature of the data set: Induction of biofilm formation in Escherichia coli K-12 ER2718 assessed as concentration required for 25% promotion of biofilm formation after 24 hrs by crystal violet staining-based assay. Type of data set: functional. Put shortly:
as §1

The test system of data set [11] is Escherichia coli. The data set is described as follows: Antimicrobial activity against Escherichia coli K-12 ER2718 assessed as effect on planktonic growth at PC50 after 2 to 24 hrs by colony count method. As to conditions: in vivo. Type of data set: organism-based.
Data set [12] relates to Escherichia coli. The data set is described as follows: Antimicrobial activity against Escherichia coli K-12 ER2718 assessed as effect on planktonic growth at PC75 in presence of N-(2-(4-(((3aR,8aR)-1,2,3,3a,8,8a-hexahydropyrrolo[2,3-b]indol-3a-yl)methyl)-1H-1,2,3-triazol-1-yl)ethyl)-4-hexylbenzamide. Type of data set: organism-based. As to conditions: in vivo.
Data set [13] relates to Escherichia coli. The data set is described as follows: Reversal of N-(2-(4-(((3aR,8aR)-1,2,3,3a,8,8a-hexahydropyrrolo[2,3-b]indol-3a-yl)methyl)-1H-1,2,3-triazol-1-yl)ethyl)-4-hexylbenzamide-induced biofilm inhibition in Escherichia coli K-12 ER2718 at PC25 relative to control. Type of data set: functional. The arrangement: scale not given: the % may be the effect or the level left. Summed up: as §2

Data set [14] deals with Escherichia coli. Nature of the data set: Induction of biofilm formation in Escherichia coli K-12 ER2718 assessed as concentration required for 75% promotion of biofilm formation after 24 hrs by crystal violet staining-based assay. Type of data set: functional. Summed up:
as §1

The subject of data set [15] is Staphylococcus aureus. Nature of the data set: Inhibition of biofilm formation in Staphylococcus aureus 29213 after 24 hrs by crystal violet staining-based assay. Type of data set: functional, organism-based. The following applies: Staphylococcus aureus, 29213, 24 h. Summed up: (§3)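 Compounds active in the 150 μM screen were taken into dose-response studies under static conditions with a crystal violet read-out. IC50 is the concentration that inhibits 50% of biofilm growth relative to an untreated control.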

Data set [16] deals with Escherichia coli. Nature of the data set: Reversal of N-(2-(4-(((3aR,8aR)-1,2,3,3a,8,8a-hexahydropyrrolo[2,3-b]indol-3a-yl)methyl)-1H-1,2,3-triazol-1-yl)ethyl)-4-hexylbenzamide-induced biofilm inhibition in Escherichia coli K-12 ER2718 at PC75 relative to control. Type of data set: functional. The arrangement: scale not given: the % may be the effect or the level left. Put shortly:
as §2

Data set [17] relates to Escherichia coli. The data set is described as follows: Antimicrobial activity against Escherichia coli K-12 ER2718 assessed as effect on planktonic growth at PC25 in presence of N-(2-(4-(((3aR,8aR)-1,2,3,3a,8,8a-hexahydropyrrolo[2,3-b]indol-3a-yl)methyl)-1H-1,2,3-triazol-1-yl)ethyl)-4-hexylbenzamide. Type of data set: organism-based.
Data set [18] deals with Escherichia coli. The data set is described as follows: Antimicrobial activity against Escherichia coli K-12 ER2718 assessed as effect on planktonic growth at PC75 after 2 to 24 hrs by colony count method. The following applies: in vivo. Type of data set: organism-based.
Data set [19] has as its system Staphylococcus aureus. The data set is described as follows: Inhibition of biofilm formation in methicillin-resistant Staphylococcus aureus BAA 44 after 24 hrs by crystal violet staining-based assay. Type of data set: functional, organism-based. The following applies: BAA 44, 24 h. Summed up:
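Static biofilm development in MRSA, read out by crystal violet staining against an untreated control. Initial screen at 150 μM. Inhibitors then went to dose-response, with IC50 taken as the concentration giving 50% inhibition of biofilm growth. Induction was judged at 50 μM: under 50% induction counted as "inducer", over 50% as "strong inducer".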

Data set [20] concerns Escherichia coli. Nature of the data set: Antimicrobial activity against Escherichia coli K-12 ER2718 assessed as effect on planktonic growth at 50 uM after 2 to 24 hrs. Type of data set: organism-based. Put shortly: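 Growth curve analysis of planktonic bacteria with each biofilm inducer at 50 μM, used to assess toxicity.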
Data set [21] concerns Staphylococcus aureus. The data set is described as follows: Antimicrobial activity against Staphylococcus aureus 29213 assessed as effect on planktonic growth at IC50 after 2 to 24 hrs by colony count method. Type of data set: organism-based. As to conditions: in vivo.
Data set [22] deals with Escherichia coli. Nature of the data set: Antimicrobial activity against Escherichia coli K-12 ER2718 assessed as effect on planktonic growth at PC25 after 2 to 24 hrs by colony count method. Type of data set: organism-based.
The test system of data set [23] is Staphylococcus aureus. Nature of the data set: Antimicrobial activity against Staphylococcus aureus 29213 assessed as effect on planktonic growth at IC50 after 2 to 24 hrs. Type of data set: organism-based. The following applies: in vivo.
Data set [24] deals with Staphylococcus aureus. The data set is described as follows: Antimicrobial activity against methicillin-resistant Staphylococcus aureus BAA 44 assessed as effect on planktonic growth at IC50 after 2 to 24 hrs by colony count method. Type of data set: organism-based. The following applies: in vivo.
Data set [25] relates to Escherichia coli. Nature of the data set: Antimicrobial activity against Escherichia coli K-12 ER2718 assessed as effect on planktonic growth at PC25 after 2 to 24 hrs. Type of data set: organism-based.
The subject of data set [26] is Staphylococcus aureus. Nature of the data set: Antimicrobial activity against methicillin-resistant Staphylococcus aureus BAA 44 assessed as effect on planktonic growth at IC50 after 2 to 24 hrs. As to conditions: in vivo. Type of data set: organism-based.
Data set [27] deals with Escherichia coli. The data set is described as follows: Antimicrobial activity against Escherichia coli K-12 ER2718 assessed as effect on planktonic growth at PC75 after 2 to 24 hrs. Type of data set: organism-based. As to conditions: in vivo.
Data set [28] has as its system Escherichia coli. Nature of the data set: Antimicrobial activity against Escherichia coli K-12 ER2718 assessed as effect on planktonic growth at PC50 in presence of N-(2-(4-(((3aR,8aR)-1,2,3,3a,8,8a-hexahydropyrrolo[2,3-b]indol-3a-yl)methyl)-1H-1,2,3-triazol-1-yl)ethyl)-4-hexylbenzamide. Type of data set: organism-based. As to conditions: in vivo.
Data set [29] concerns Escherichia coli. Nature of the data set: Reversal of N-(2-(4-(((3aR,8aR)-1,2,3,3a,8,8a-hexahydropyrrolo[2,3-b]indol-3a-yl)methyl)-1H-1,2,3-triazol-1-yl)ethyl)-4-hexylbenzamide-induced biofilm inhibition in Escherichia coli K-12 ER2718 at PC50 relative to control. Also on record: scale not given: the % may be the effect or the level left. Type of data set: functional. Put shortly: as §2

Data set [30] has as its system Escherichia coli. The data set is described as follows: Inhibition of biofilm formation in Escherichia coli K-12 ER2718 after 24 hrs by crystal violet staining-based assay. Type of data set: functional, organism-based. As to conditions: K-12 ER2718, 24 h. Summed up: as §3

As usually defined, the inhibition is the relative decrease from the control value, in per cent. Usually IC50 stands for the concentration at which inhibition is half-maximal. For the molecule `CCCCCCc1ccc(C(=O)NCCn2cc(Cc3c[nH]c4ccccc34)nn2)cc1`, the Activity was 82.6 µM with Escherichia coli [1]; “Non-toxic” in the data set on Escherichia coli [2]; “Dose-dependent effect” with Escherichia coli [4]; “Non-toxic” with Escherichia coli [5]; “Non-toxic” in the data set on Escherichia coli [6]; greater than 50% with Escherichia coli [7]. The Activity entry in the data set with Acinetobacter baumannii [8] was “Non-toxic”; in the data set on Acinetobacter baumannii [9], “Non-toxic”; in the data set on Escherichia coli [10], 47.8 µM; in the data set on Escherichia coli [11] it was “Non-toxic”; with Escherichia coli [12] it was “Non-toxic”; in the data set on Escherichia coli [13] it was 7.7%. Moreover, the Activity with Escherichia coli [14] is 160.7 µM; with Escherichia coli [16], 87%; in the data set on Escherichia coli [17], “Non-toxic”; in the data set with Escherichia coli [18], “Non-toxic”; in the data set with Escherichia coli [20], “Non-toxic”; in the data set with Staphylococcus aureus [21], “Non-toxic”. The Activity result in the data set on Escherichia coli [22], in the data set on Staphylococcus aureus [23], in the data set on Staphylococcus aureus [24], with Escherichia coli [25], in the data set on Staphylococcus aureus [26] and in the data set on Escherichia coli [27] was “Non-toxic” in each case. Also, the Activity result is given as “Non-toxic” with Escherichia coli [28] and 47% in the data set on Escherichia coli [29]. The same molecule displayed an inhibition at 150 µM in the data set with Acinetobacter baumannii [3] of 25%. For the same molecule, the IC50 in the data set with Staphylococcus aureus [15] came out at 174 µM; with Staphylococcus aureus [19], 313 µM.
As for `CCCCCCc1ccc(C(=O)NCCn2cc(C[C@@]34CCN[C@@H]3Nc3ccccc34)nn2)cc1`, the results for the IC50 in the data set on Staphylococcus aureus [15], in the data set with Staphylococcus aureus [19] and in the data set with Escherichia coli [30] were 12.5 µM, 3.4 µM and 100 µM, respectively.
